Experimental data published in ChEMBL document CHEMBL4325822, “Discovery of a tetrazolyl β-carboline with in vitro and in vivo osteoprotective activity under estrogen-deficient conditions” (Medchemcomm, 2018).
Active and inactive are the calls of the source. The calls are words filed in the database; no cut-off is given here.

Columns and labels:
[1] = Antioxidant activity assessed as SNP-induced nitric oxide free radical scavenging activity at 500 ug/ml after 150 mins by Griess reagent based method relative to control; assay type: functional
Outline: (§1)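 Serial dilutions (1000 to 1.95 µg·ml⁻¹) were mixed with sodium nitroprusside (10 mM) and incubated 150 min. An equal volume of Griess reagent was added, and absorbance was read at 546 nm. Percentage scavenging was calculated relative to the control without compound.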

Rattus norvegicus [2] = test: Antiosteoporotic activity in Sprague-Dawley rat model of OVX-induced bone loss assessed as increase in femoral bone strength by measuring stiffness at 5 mg/kg, po via gavage for 12 weeks by 3 point bending test (reference value: 122.07 +/- 12.18 N/mm); assay type: functional
Calvarial osteoblast [3] = test: Increase in Runx2 protein expression in Sprague-Dawley rat calvarial osteoblasts at 100 pM after 48 hrs by Western blot analysis; assay type: functional, cell-based
Outline: (§2)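 Rat calvarial osteoblasts (pooled 1–2-day pups, collagenase/dispase digests) at 60–70% confluence treated 48 h. Whole-cell lysates immunoblotted with primary antibody overnight at 4 °C, then HRP secondary, with ECL detection. Densitometry gives fold change normalized to β-actin versus untreated cells. Mean ± SEM of three independent experiments.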

Calvarial osteoblast [4] = test: Increase in OCN protein expression in Sprague-Dawley rat calvarial osteoblasts at 100 pM after 48 hrs by Western blot analysis; assay type: functional, cell-based; outline: as §2
[5] = Antioxidant activity assessed as SNP-induced nitric oxide free radical scavenging activity at lower concentration after 150 mins by Griess reagent based method relative to control; assay type: functional; outline: as §1
Rattus norvegicus [6] = test: Antiosteoporotic activity in Sprague-Dawley rat model of OVX-induced bone loss assessed as increase in femoral bone strength by measuring stiffness at 1 mg/kg, po via gavage for 12 weeks by 3 point bending test (reference value: 122.07 +/- 12.18 N/mm); assay type: functional
Calvarial osteoblast [7] = test: Induction of osteoblast proliferation in Sprague-Dawley rat calvarial osteoblasts at 0.000001 to 1 uM after 48 hrs BrdU incorporation assay; assay type: functional, cell-based
Outline: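 2 × 10³ cells/well in duplicate plates, one for cell number and one for BrdU. Cells treated 48 h in differentiation medium, then BrdU added for a further 24 h. Fixed cells get anti-BrdU (1 h RT), then peroxidase secondary (30 min), TMB (30 min, dark), stop, read at 450 nm. Result given as BrdU(+) osteoblasts, % of total.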

[8] = Antioxidant activity assessed as DPPH radical scavenging activity at 250 ug/ml after 30 mins by spectrophotometric method relative to control; assay type: functional
Outline: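 The compound was serially diluted from 1000 to 1.95 µg·ml⁻¹ and mixed 1:1 with DPPH in methanol. After 30 min at room temperature, absorbance was read at 517 nm. Scavenging (%) = [(Abc − Abs)/Abc] × 100, where Abc is DPPH without compound.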

[9] = Toxicity in Sprague-Dawley rat model of OVX-induced bone loss assessed as uterine weight at 5 mg/kg, po via gavage for 12 weeks (reference value: 0.12 +/- 0.02 g); assay type: organism-based; settings: in vivo, 2016 h
[10] = Induction of osteoblast differentiation in Sprague-Dawley rat calvarial osteoblasts assessed as alkaline phosphatase activity at 100 pM after 48 hrs using PNPP as substrate by spectrophotometric method relative to control; assay type: functional
Outline: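 Calvarial osteoblasts at 2 × 10³ cells/well. Treated 48 h with varied concentrations in differentiation medium (5% charcoal-treated FBS, 10 mM β-glycerophosphate, 50 µg·mL⁻¹ ascorbic acid). Total ALP read with PNPP substrate at 405 nm. Cell-free wells check for compound interference with substrate or absorbance.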

Rattus norvegicus [11] = test: Upregulation of Runx2 mRNA expression in femur bone of Sprague-Dawley rat model of OVX-induced bone loss at 1 to 5 mg/kg, po via gavage for 12 weeks by qPCR analysis; assay type: functional, organism-based
Outline: (§3)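 Ovariectomized female SD rats, osteopenic after 12 weeks, dosed orally once daily for 12 weeks (1.0 or 5.0 mg·kg⁻¹·day⁻¹, 1% gum acacia vehicle); sham and OVX vehicle groups included. Femurs collected at sacrifice for qRT-PCR, analysed by the ΔΔCT method.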

[12] = Hepatotoxicity in Sprague-Dawley rat model of OVX-induced bone loss assessed as morphological changes in liver at 1 to 5 mg/kg, po via gavage for 12 weeks by hematoxylin and eosin staining based assay; assay type: toxicity, organism-based; settings: in vivo, 2016 h
Outline: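 Liver samples from ovariectomized rats after 12 weeks of treatment were dehydrated in isopropanol, cleared in xylene and paraffin-embedded. Transverse 5 µm sections were stained with hematoxylin and eosin and imaged.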

Rattus norvegicus [13] = test: Antiosteoporotic activity in Sprague-Dawley rat model of OVX-induced bone loss assessed as decrease in serum CTX level at 1 to 5 mg/kg, po via gavage for 12 weeks by ELISA; assay type: functional, organism-based
Outline: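 Ovariectomy model as above: 12 weeks of osteopenia, then 12 weeks of daily gavage or subcutaneous estradiol. Serum was separated at autopsy, and CTX and PINP were measured by ELISA kits.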

Rattus norvegicus [14] = test: Upregulation of type-1 collagen mRNA expression in femur bone of Sprague-Dawley rat model of OVX-induced bone loss at 1 to 5 mg/kg, po via gavage for 12 weeks by qPCR analysis; assay type: functional, organism-based; outline: as §3
Calvarial osteoblast [15] = test: Osteogenic activity in Sprague-Dawley rat calvarial osteoblasts assessed as mineralized nodule formation at 100 pM after 21 days by alizarin red-S staining based colorimetric method; assay type: functional
Outline: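 Osteoblasts at 10,000–15,000 cells/cm² in duplicate plates, 21 days in differentiation medium, medium changed every 48 h. Cells fixed in 4% PFA, stained with alizarin red-S (40 mM, pH 4.5, 30 min) and photographed. Stain extracted with 10% acetic acid, pH brought to 4.5 with ammonium hydroxide, read at 405 nm, normalized to cell number.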

Rattus norvegicus [16] = test: Upregulation of OCN mRNA expression in femur bone of Sprague-Dawley rat model of OVX-induced bone loss at 1 to 5 mg/kg, po via gavage for 12 weeks by qPCR analysis; assay type: functional, organism-based; outline: as §3
Rattus norvegicus [17] = test: Antiosteoporotic activity in Sprague-Dawley rat model of OVX-induced bone loss assessed as bone formation rate at 1 mg/kg, po via gavage for 12 weeks by microcomputed tomographic analysis (reference value: 0.171 +/- 0.005 um3/um2/day); assay type: functional
Outline: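 Female Sprague-Dawley rats, 10-12 weeks old, ten per group, were ovariectomized and left 12 weeks for osteopenia. They were then dosed once daily by oral gavage for 12 weeks in 1% gum acacia vehicle. The estradiol arm received 100 µg·kg⁻¹ subcutaneously five days a week. Tetracycline and calcein were given intraperitoneally at 20 mg·kg⁻¹ each. Femur cross-sections (50 µm) were imaged by fluorescence microscopy for MAR and BFR.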

Calvarial osteoblast [18] = test: Cytotoxicity against Sprague-Dawley rat calvarial osteoblasts assessed as reduction in cell viability at 0.000001 to 1 uM after 48 hrs by MTT assay; assay type: cell-based
Outline: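 Osteoblasts came from pooled calvaria of 1-2-day-old Sprague-Dawley pups, isolated by sequential dispase/collagenase digestion. Cells were exposed to compound at 1 pM to 1 µM for 48 h, and viability was measured by MTT.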

SMILES: CCOC(=O)c1cc2c([nH]c3ccccc32)c(C(c2nnnn2C(C)(C)C)N2CCN(C)CC2)n1 (stereo not drawn)
- Activity [1]: 31.4%
- Activity (Rattus norvegicus [2]): 146.6 N/mm
- Activity (Calvarial osteoblast [3]): Active
- Activity (Calvarial osteoblast [4]): Active
- Activity [5]: 4.07%
- Activity (Rattus norvegicus [6]): 151.3 N/mm
- Activity (Calvarial osteoblast [7]): Active
- Activity [8]: 37.8%
- Activity [9]: 0.12 g
- Emax at 0.0001 µM [10]: 89%
- Activity (Rattus norvegicus [11]): Active
- Activity [12]: Non-Toxic
- Activity (Rattus norvegicus [13]): Active
- Activity (Rattus norvegicus [14]): Active
- Activity (Calvarial osteoblast [15]): 70%
- Activity (Rattus norvegicus [16]): Active
- Activity (Rattus norvegicus [17]): 1.032 um3/um2/day
- Activity (Calvarial osteoblast [18]): Non-Toxic
